Measurements as given in ChEMBL document CHEMBL1140925, “Nuclear factor-kappaB mediated inhibition of cytokine production by imidazoline scaffolds” (J Med Chem, 2009).

Assays:
[1] = system: HeLa; experiment: Cell cycle arrest in TNF-alpha-stimulated human HeLa cells transfected with NFkappaB-Luc assessed as accumulation at diploid G1 phase at 0.05 uM after 8 hrs by propidium iodide-based flow cytometry; assay type: functional
[2] = system: HeLa; experiment: Cell cycle arrest in TNF-alpha-stimulated human HeLa cells transfected with NFkappaB-Luc assessed as accumulation at S phase at 1 uM after 8 hrs by propidium iodide-based flow cytometry; assay type: functional
[3] = system: HeLa; experiment: Cell cycle arrest in TNF-alpha-stimulated human HeLa cells transfected with NFkappaB-Luc assessed as accumulation at G2/G1 phase at 1 uM after 8 hrs by propidium iodide-based flow cytometry; assay type: functional
[4] = Cytotoxicity against human whole blood IL-1-beta-stimulated lymphocytes assessed as survival cell count in millions at 20 uM by trypan blue staining based hemocytometer
[5] = system: HeLa; experiment: Cell cycle arrest in TNF-alpha-stimulated human HeLa cells transfected with NFkappaB-Luc assessed as accumulation at S phase at 0.1 uM after 8 hrs by propidium iodide-based flow cytometry; assay type: functional
[6] = system: HeLa; experiment: Cell cycle arrest in TNF-alpha-stimulated human HeLa cells transfected with NFkappaB-Luc assessed as accumulation at S phase at 0.5 uM after 8 hrs by propidium iodide-based flow cytometry; assay type: functional
Procedure, shortened: (§1)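 HeLa NF-κB-luc cells (stable, hygromycin-selected) were treated with vehicle (1% DMSO) or compound at 40–0.2 µM final for 8 h at 37 °C, 5% CO2. Adherent cells were trypsinized, resuspended in PBS/50% FBS, fixed overnight in 70% ice-cold ethanol and washed with cold PBS/10% FBS, then analysed for cell cycle by flow cytometry.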

[7] = system: HeLa; experiment: Effect on cell cycle arrest in TNF-alpha-stimulated human HeLa cells assessed as cell debris level at 0.1 uM after 8 hrs by propidium iodide-based flow cytometry; assay type: functional
[8] = system: HeLa; experiment: Effect on cell cycle arrest in TNF-alpha-stimulated human HeLa cells assessed as cell aggregate level at 1 uM after 8 hrs by propidium iodide-based flow cytometry; assay type: functional
[9] = system: HeLa; experiment: Cell cycle arrest in human HeLa cells transfected with NFkappaB-Luc assessed as accumulation at S phase at 20 uM after 8 hrs by propidium iodide-based flow cytometry; assay type: functional; procedure, shortened: as §1
[10] = system: HeLa; experiment: Cell cycle arrest in TNF-alpha-stimulated human HeLa cells transfected with NFkappaB-Luc assessed as accumulation at S phase at 5 uM after 8 hrs by propidium iodide-based flow cytometry; assay type: functional; procedure, shortened: as §1
[11] = system: HeLa; experiment: Cell cycle arrest in TNF-alpha-stimulated human HeLa cells transfected with NFkappaB-Luc assessed as accumulation at diploid stage at 10 uM after 8 hrs by propidium iodide-based flow cytometry; assay type: functional; procedure, shortened: as §1
[12] = system: HeLa; experiment: Effect on cell cycle arrest in TNF-alpha-stimulated human HeLa cells assessed as cell aggregate level at 0.5 uM after 8 hrs by propidium iodide-based flow cytometry; assay type: functional
[13] = system: HeLa; experiment: Cell cycle arrest in human HeLa cells transfected with NFkappaB-Luc assessed as accumulation at diploid G2 phase at 20 uM after 8 hrs by propidium iodide-based flow cytometry; assay type: functional; procedure, shortened: as §1
[14] = system: HeLa; experiment: Cell cycle arrest in TNF-alpha-stimulated human HeLa cells transfected with NFkappaB-Luc assessed as accumulation at G2/G1 phase at 0.1 uM after 8 hrs by propidium iodide-based flow cytometry; assay type: functional
[15] = system: HeLa; experiment: Cell cycle arrest in TNF-alpha-stimulated human HeLa cells transfected with NFkappaB-Luc assessed as accumulation at S phase at 0.05 uM after 8 hrs by propidium iodide-based flow cytometry; assay type: functional
[16] = system: HeLa; experiment: Effect on cell cycle arrest in TNF-alpha-stimulated human HeLa cells assessed as cell aggregate level at 0.1 uM after 8 hrs by propidium iodide-based flow cytometry; assay type: functional
[17] = system: HeLa; experiment: Effect on cell cycle arrest in TNF-alpha-stimulated human HeLa cells assessed as cell debris level at 0.05 uM after 8 hrs by propidium iodide-based flow cytometry; assay type: functional
[18] = system: HeLa; experiment: Effect on cell cycle arrest in TNF-alpha-stimulated human HeLa cells assessed as cell debris level at 5 uM after 8 hrs by propidium iodide-based flow cytometry; assay type: functional
[19] = system: HeLa; experiment: Effect on cell cycle arrest in TNF-alpha-stimulated human HeLa cells assessed as cell aggregate level at 5 uM after 8 hrs by propidium iodide-based flow cytometry; assay type: functional
[20] = system: HeLa; experiment: Cell cycle arrest in TNF-alpha-stimulated human HeLa cells transfected with NFkappaB-Luc assessed as accumulation at S phase at 10 uM after 8 hrs by propidium iodide-based flow cytometry; assay type: functional; procedure, shortened: as §1
[21] = Cytotoxicity against human whole blood lymphocytes assessed as survival cell count in millions at 20 uM by trypan blue staining based hemocytometer
[22] = system: HeLa; experiment: Cell cycle arrest in TNF-alpha-stimulated human HeLa cells transfected with NFkappaB-Luc assessed as accumulation at diploid stage at 1 uM after 8 hrs by propidium iodide-based flow cytometry; assay type: functional
[23] = system: Blood; experiment: Antiinflammatory activity in human whole blood assessed as inhibition of IL-1-beta-induced IL6 production preincubated 2 hrs before addition of IL1-beta measured after 18 hrs by ELISA; assay type: functional, tissue-based
Procedure, shortened: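 Human blood from donors with white count in the normal range, diluted 1:10 in RPMI-1640 with 10% FBS, penicillin and streptomycin. Aliquots were preincubated with vehicle (0.1% DMSO final) or compound at 10, 3, 1, 0.3 or 0.1 µM final for 2 h at 37 °C, 5% CO2. IL-1β (200 U/mL) was then added for 18 h, and plasma was collected and frozen. Cytokine was measured by ELISA.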

[24] = system: HeLa; experiment: Effect on cell cycle arrest in human HeLa cells assessed as cell debris level at 20 uM after 8 hrs by propidium iodide-based flow cytometry; assay type: functional
Procedure, shortened: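 Cells were exposed to vehicle (1% DMSO) or compound for 8 h at 37 °C, 5% CO₂. They were then trypsinized, resuspended in PBS with 50% FBS, fixed overnight in ice-cold 70% ethanol, and washed twice with ice-cold PBS containing 10% FBS before flow cytometric cell-cycle analysis.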

[25] = system: HeLa; experiment: Cell cycle arrest in TNF-alpha-stimulated human HeLa cells transfected with NFkappaB-Luc assessed as accumulation at diploid G1 phase at 10 uM after 8 hrs by propidium iodide-based flow cytometry; assay type: functional; procedure, shortened: as §1
[26] = system: HeLa; experiment: Cell cycle arrest in TNF-alpha-stimulated human HeLa cells transfected with NFkappaB-Luc assessed as accumulation at diploid stage at 0.1 uM after 8 hrs by propidium iodide-based flow cytometry; assay type: functional
[27] = Cytotoxicity against human whole blood IL-1-beta-stimulated lymphocytes assessed as survival cell count in millions at 1 uM by trypan blue staining based hemocytometer
[28] = system: HeLa; experiment: Cell cycle arrest in TNF-alpha-stimulated human HeLa cells transfected with NFkappaB-Luc assessed as accumulation at diploid G2 phase at 1 uM after 8 hrs by propidium iodide-based flow cytometry; assay type: functional
[29] = Cytotoxicity against human whole blood IL-1-beta-stimulated lymphocytes assessed as survival cell count in millions at 3 uM by trypan blue staining based hemocytometer
[30] = system: HeLa; experiment: Cell cycle arrest in TNF-alpha-stimulated human HeLa cells transfected with NFkappaB-Luc assessed as accumulation at diploid G1 phase at 1 uM after 8 hrs by propidium iodide-based flow cytometry; assay type: functional
[31] = system: HeLa; experiment: Effect on cell cycle arrest in TNF-alpha-stimulated human HeLa cells assessed as cell debris level at 0.5 uM after 8 hrs by propidium iodide-based flow cytometry; assay type: functional
[32] = system: HeLa; experiment: Cell cycle arrest in TNF-alpha-stimulated human HeLa cells transfected with NFkappaB-Luc assessed as accumulation at diploid stage at 20 uM after 8 hrs by propidium iodide-based flow cytometry; assay type: functional; procedure, shortened: as §1

CCOC(=O)[C@]1(c2ccccc2)N=C(c2ccccc2)N(Cc2ccccc2)[C@@H]1c1ccccc1 (racemic)
Activity [1]: 64.3% | Activity [2]: 22.9% | Ratio [3]: 1.91 | Activity [4]: 1.46 mL⁻¹ | Activity [5]: 21.47% | Activity [6]: 22.52% | Activity [7]: 2% | Activity [8]: 0% | Activity [9]: 21.48% | Activity [10]: 19.8% | Activity [11]: 100% | Activity [12]: 0% | Activity [13]: 13.33% | Ratio [14]: 1.92 | Activity [15]: 22.8% | Activity [16]: 0% | Activity [17]: 2.47% | Activity [18]: 2.7% | Activity [19]: 0% | Activity [20]: 16.8% | Cell count [21]: 0.2617 | Activity [22]: 100% | logIC50 [23]: 0.07 | Activity [24]: 9.42% | Activity [25]: 68.19% | Activity [26]: 100% | Activity [27]: 1.42 mL⁻¹ | Activity [28]: 13.88% | Activity [29]: 1.28 mL⁻¹ | Activity [30]: 63.22% | Activity [31]: 3.68% | Activity [32]: 100%
